Experimental data taken from ChEMBL document CHEMBL1671727, “Expression, purification, and characterization of Aspergillus fumigatus sterol 14-alpha demethylase (CYP51) isoenzymes A and B” (Antimicrob Agents Chemother, 2010).
Active and inactive are the calls of the source. The rule behind the calls is not given here.

Key:
[1] = target: T1, 14-alpha sterol demethylase (Neosartorya fumigata (Aspergillus fumigatus)) (UniProt Q96W81); assay: Binding affinity to 1 uM recombinant Aspergillus fumigatus AF293 sterol 14-alpha demethylase isoenzyme B from Escherichia coli membrane suspension assessed as spectral dissociation constant
T1 sequence (whole entry): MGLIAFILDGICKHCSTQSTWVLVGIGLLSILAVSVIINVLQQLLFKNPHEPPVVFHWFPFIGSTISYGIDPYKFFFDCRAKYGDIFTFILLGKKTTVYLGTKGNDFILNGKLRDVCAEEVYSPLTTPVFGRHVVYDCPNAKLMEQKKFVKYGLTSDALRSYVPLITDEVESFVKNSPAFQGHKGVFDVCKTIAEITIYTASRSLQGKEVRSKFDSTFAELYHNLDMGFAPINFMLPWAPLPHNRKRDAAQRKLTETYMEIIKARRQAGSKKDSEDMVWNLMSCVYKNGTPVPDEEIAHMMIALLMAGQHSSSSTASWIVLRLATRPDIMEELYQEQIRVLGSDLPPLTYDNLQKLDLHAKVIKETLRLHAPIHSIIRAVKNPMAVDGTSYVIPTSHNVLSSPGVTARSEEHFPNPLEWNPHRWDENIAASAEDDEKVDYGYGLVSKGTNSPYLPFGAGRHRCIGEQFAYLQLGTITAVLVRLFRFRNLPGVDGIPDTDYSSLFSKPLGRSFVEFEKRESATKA

[2] = target: T1, 14-alpha sterol demethylase (Neosartorya fumigata (Aspergillus fumigatus)); assay: Binding affinity to Aspergillus fumigatus AF293 sterol 14-alpha demethylase isoenzyme B expressed in Escherichia coli assessed as generation of type I difference spectrum at 4.8 uM
[3] = target: T1, 14-alpha sterol demethylase (Neosartorya fumigata (Aspergillus fumigatus)); assay: Binding affinity to Aspergillus fumigatus AF293 sterol 14-alpha demethylase isoenzyme B expressed in Escherichia coli assessed as spectral dissociation constant
How it was run: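 His-tagged CYP51 (Af293 sequence, codon-optimised, E. coli-expressed), cholate-solubilised and Ni-NTA purified, at 1 μM in 0.1 M Tris-HCl pH 8.1 with 25% glycerol. Azole (0.05 mg/ml DMSO stock) titrated in split 4.5 mm cuvettes, with DMSO added to the reference. Difference spectra were read at 500–350 nm. Peak-to-trough change was plotted against concentration. Kd came from Morrison (tight binding), Michaelis-Menten or Hill fits.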

## C=C(CC[C@@H](C)[C@H]1CC[C@@]2(C)C3=C(CC[C@]12C)[C@@]1(C)CC[C@H](C)C(C)(C)C1CC3)C(C)C (stereo not given in full)
[1]
  Ks: 4.1 µM
[2]
  Activity: Active
[3]
  Ks: 22.6 µM

## CC(C)=CCC[C@@H](C)[C@H]1CC[C@@]2(C)C3=C(CC[C@]12C)[C@@]1(C)CC[C@H](O)C(C)(C)[C@@H]1CC3
[1]
  Ks: 3.1 µM
[3]
  Ks: 8.6 µM
